ChEMBL document CHEMBL4477201, “Imidazopyridine and Pyrazolopiperidine Derivatives as Novel Inhibitors of Serine Palmitoyl Transferase” (J Med Chem, 2016)
The source made the active and inactive calls. No cut-off for these calls is given here.

Key:
[1] = target: T1, Serine palmitoyltransferase 1 (Homo sapiens, UniProt O15269); assay: Inhibition of human SPT1 expressed in microsomes of HEK293 cells incubated for 1hr by LC/MS analysis
T1 sequence (O15269 whole entry): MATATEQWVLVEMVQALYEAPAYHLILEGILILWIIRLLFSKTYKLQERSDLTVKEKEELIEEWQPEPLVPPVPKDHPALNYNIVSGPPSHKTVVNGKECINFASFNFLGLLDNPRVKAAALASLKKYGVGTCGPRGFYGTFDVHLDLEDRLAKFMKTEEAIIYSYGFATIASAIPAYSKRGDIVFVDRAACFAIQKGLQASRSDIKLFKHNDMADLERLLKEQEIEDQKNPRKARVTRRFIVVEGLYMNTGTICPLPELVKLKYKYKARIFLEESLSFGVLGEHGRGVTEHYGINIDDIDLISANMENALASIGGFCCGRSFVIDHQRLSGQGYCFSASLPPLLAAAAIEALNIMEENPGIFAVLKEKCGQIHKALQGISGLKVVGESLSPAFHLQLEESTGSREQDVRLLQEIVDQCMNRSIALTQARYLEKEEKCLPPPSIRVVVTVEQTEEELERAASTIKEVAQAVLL
Procedure, shortened: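 SPT source was a microsomal fraction from HEK293 cells, with serine and palmitoyl coenzyme A as substrates. Formation of 3-ketodeoxysphinganine quantified by LC/MS. Inhibition determined at 10 concentrations per compound to give IC50.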

[2] = target: T2, Serine palmitoyltransferase 1 (Homo sapiens) (UniProt O15269); assay: (§1) Inhibition of SPT1 in human MCF7 cells assessed as suppression of 14C-serine incorporation into ceramide incubated for 2 hrs in presence of 4-HPR; type: cell-based
T2 sequence (whole entry): T1 sequence (O15269 whole entry)
Procedure, shortened: (§2)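 Human MCF-7 cells incubated 2 h with a range of compound concentrations or DMSO control media. Medium contained 14C-serine plus 25 uM 4-HPR to activate SPT. 14C-serine-labeled ceramide products quantified to give EC50.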

[3] = target: T1, Serine palmitoyltransferase 1; assay: as §1; type: cell-based; procedure, shortened: as §2
[4] = Toxicity in diet-induced obese C57Bl/6 mouse assessed as decrease in food intake at 25 mg/kg, po qd for 4 weeks; type: organism-based; conditions: in vivo, 672 h
Procedure, shortened: (§3)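 Food intake monitored in DIO mice during 4 weeks of daily oral dosing.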

[5] = Fraction unbound in rat; type: ADME
[6] = test system: Rattus norvegicus; assay: Increase in HDL level in cholic acid/cholesterol-fed Sprague-Dawley rat model of dyslipidemia administered bid through oral gavage measured after 1 week by FPLC analysis relative to vehicle-treated control; type: functional, organism-based
Procedure, shortened: (§4)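 Sprague Dawley rats fed a cholic acid/cholesterol diet for 14 days, then dosed orally BID for 7 days at five dose levels, n=6. Serum ceramides and VLDL and HDL cholesterol compared with vehicle (dose 0). Mean ± SEM; Dunnett's test, p<0.05.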

[7] = Dissociation constant, pKa of the compound; type: physicochemical
[8] = Lipophilicity, log P of compound; type: physicochemical; conditions: octanol/water
[9] = Drug uptake in diet-induced obese C57Bl/6 mouse liver at 1 mg/kg, po qd for 4 weeks measured 6 hrs post last dose; type: ADME, organism-based; conditions: read-out: Drug uptake
Procedure, shortened: (§5)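 Male DIO mice dosed orally for 4 weeks. Sacrificed 6 h after the last dose. Compound measured in serum (ng/mL) and liver (ng/g), and the liver:serum ratio calculated.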

[10] = AUC (0 to 24 hrs) in Sprague-Dawley rat at 1 mg/kg, iv; type: ADME, organism-based; set-up: time < 24 hr, dose 1 mg/kg, route intravenous; conditions: in vivo
Procedure, shortened: (§6)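 Single dose to fasted male Sprague Dawley rats, IV at 1 mg/kg or oral at 3 mg/kg. Plasma levels followed to derive AUC0-24hr, Cmax, half-life, Vdss and oral bioavailability.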

[11] = Cmax in Sprague-Dawley rat at 1 mg/kg, iv; type: ADME, organism-based; set-up: dose 1 mg/kg, route intravenous; conditions: in vivo; procedure, shortened: as §6
[12] = Half life in Sprague-Dawley rat at 1 mg/kg, iv; type: ADME, organism-based; conditions: in vivo; procedure, shortened: as §6
[13] = Volume of distribution at steady state in Sprague-Dawley rat at 1 mg/kg, iv; type: ADME, organism-based; conditions: in vivo, read-out: Vdss; procedure, shortened: as §6
[14] = AUC (0 to 24 hrs) in Sprague-Dawley rat at 3 mg/kg,po; type: ADME, organism-based; set-up: time < 24 hr, dose 3 mg/kg, route oral; conditions: in vivo; procedure, shortened: as §6
[15] = Cmax in Sprague-Dawley rat at 3 mg/kg,po; type: ADME, organism-based; set-up: dose 3 mg/kg, route oral; conditions: in vivo; procedure, shortened: as §6
[16] = Half life in Sprague-Dawley rat at 3 mg/kg,po; type: ADME, organism-based; conditions: in vivo; procedure, shortened: as §6
[17] = Volume of distribution at steady state in Sprague-Dawley rat at 3 mg/kg,po; type: ADME, organism-based; conditions: in vivo
Procedure, shortened: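 Male Sprague Dawley rats, fasted, single oral dose of 3 mg/kg. A parallel arm received 1 mg/kg IV. Plasma was sampled for pharmacokinetics over 0-24 hr. Steady-state volume of distribution is reported […], in mL/kg.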

[18] = Oral bioavailability in Sprague-Dawley rat at 3 mg/kg; type: ADME, organism-based; conditions: in vivo; procedure, shortened: as §6
[19] = test system: Mus musculus; assay: Reduction in total plasma ceramide level in C57BL6 mouse administered through gavage after 6 hrs by mass spectrometry relative to vehicle-treated control; type: functional
Procedure, shortened: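 Normal C57bl6 mice given a single oral dose at six dose levels, n=3 per group. Plasma collected 6 h post dose. C16:0, C20:0, C22:0, C24:0 and C24:1 ceramides measured by mass spectrometry and summed; total reduction calculated versus vehicle. ED50 derived from the dose-response; mean ± SEM.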

[20] = test system: Rattus norvegicus; assay: Reduction in vLDL level in cholic acid/cholesterol-fed Sprague-Dawley rat model of dyslipidemia at 1 to 60 mg/kg administered bid through oral gavage measured after 1 week by FPLC analysis relative to vehicle-treated control; type: functional, organism-based; procedure, shortened: as §4
[21] = test system: Rattus norvegicus; assay: Reduction in total plasma ceramide level in cholic acid/cholesterol-fed Sprague-Dawley rat model of dyslipidemia at 10 to 60 mg/kg administered bid through oral gavage measured after 1 week by FPLC analysis relative to vehicle-treated control; type: functional, organism-based; procedure, shortened: as §4
[22] = test system: Mus musculus; assay: Reduction in total plasma ceramide level in diet-induced obese C57BL6 mouse administered daily through oral gavage for 28 days measured 2 hrs post last dose relative to lean control; type: functional, organism-based
Procedure, shortened: (§7)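 DIO mice dosed orally for 28 days, with myriocin as positive control and lean mice as reference. Total and C18:0 plasma ceramides measured 2 h after the final dose.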

[23] = test system: Mus musculus; assay: Reduction in plasma C18:0 ceramide level in diet-induced obese C57BL6 mouse at 1 to 60 mg/kg administered daily through oral gavage for 28 days measured 2 hrs post last dose relative to lean control; type: functional, organism-based; procedure, shortened: as §7
[24] = Toxicity in rat assessed as induction of gastric enteropathy during 14 days toxicology study; conditions: in vivo, 336 h
[25] = test system: Mus musculus; assay: Reduction in blood glucose in diet-induced obese C57BL6 mouse at 25 mg/kg, po qd for 4 weeks by oral glucose tolerance test relative to lean control; type: functional, organism-based
Procedure, shortened: (§8)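 After 4 weeks of oral dosing, DIO mice underwent an oral glucose tolerance test. Insulin and glucose AUC compared with lean mice; trend assessed by ANOVA trend analysis.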

[26] = test system: Mus musculus; assay: Reduction in serum insulin in diet-induced obese C57BL6 mouse at 25 mg/kg, po qd for 4 weeks by oral glucose tolerance test relative to lean control; type: functional, organism-based; procedure, shortened: as §8
[27] = Toxicity in diet-induced obese C57Bl/6 mouse assessed as decrease in food intake at 10 mg/kg, po qd for 4 weeks; type: organism-based; conditions: in vivo, 672 h; procedure, shortened: as §3
[28] = Drug uptake in diet-induced obese C57Bl/6 mouse serum at 1 mg/kg, po qd for 4 weeks measured 6 hrs post last dose; type: ADME, organism-based; conditions: read-out: Drug uptake; procedure, shortened: as §5
[29] = Drug uptake in diet-induced obese C57Bl/6 mouse serum at 3 mg/kg, po qd for 4 weeks measured 6 hrs post last dose; type: ADME, organism-based; conditions: read-out: Drug uptake; procedure, shortened: as §5
[30] = Drug uptake in diet-induced obese C57Bl/6 mouse serum at 10 mg/kg, po qd for 4 weeks measured 6 hrs post last dose; type: ADME, organism-based; conditions: read-out: Drug uptake; procedure, shortened: as §5
[31] = Drug uptake in diet-induced obese C57Bl/6 mouse serum at 0.1 mg/kg, po qd for 4 weeks measured 6 hrs post last dose; type: ADME, organism-based; conditions: read-out: Drug uptake; procedure, shortened: as §5
[32] = Drug uptake in diet-induced obese C57Bl/6 mouse serum at 25 mg/kg, po qd for 4 weeks measured 6 hrs post last dose; type: ADME, organism-based; conditions: read-out: Drug uptake; procedure, shortened: as §5
[33] = Drug uptake in diet-induced obese C57Bl/6 mouse liver at 3 mg/kg, po qd for 4 weeks measured 6 hrs post last dose; type: ADME, organism-based; conditions: read-out: Drug uptake; procedure, shortened: as §5
[34] = Drug uptake in diet-induced obese C57Bl/6 mouse liver at 10 mg/kg, po qd for 4 weeks measured 6 hrs post last dose; type: ADME, organism-based; conditions: read-out: Drug uptake; procedure, shortened: as §5
[35] = Drug uptake in diet-induced obese C57Bl/6 mouse liver at 0.1 mg/kg, po qd for 4 weeks measured 6 hrs post last dose; type: ADME, organism-based; conditions: read-out: Drug uptake; procedure, shortened: as §5
[36] = Drug uptake in diet-induced obese C57Bl/6 mouse liver at 25 mg/kg, po qd for 4 weeks measured 6 hrs post last dose; type: ADME, organism-based; conditions: read-out: Drug uptake; procedure, shortened: as §5
[37] = Ratio of drug uptake in diet-induced obese C57Bl/6 mouse liver to serum at 1 mg/kg, po qd for 4 weeks measured 6 hrs post last dose; type: ADME, organism-based; procedure, shortened: as §5
[38] = Ratio of drug uptake in diet-induced obese C57Bl/6 mouse liver to serum at 3 mg/kg, po qd for 4 weeks measured 6 hrs post last dose; type: ADME, organism-based; procedure, shortened: as §5
[39] = Ratio of drug uptake in diet-induced obese C57Bl/6 mouse liver to serum at 10 mg/kg, po qd for 4 weeks measured 6 hrs post last dose; type: ADME, organism-based; procedure, shortened: as §5
[40] = Ratio of drug uptake in diet-induced obese C57Bl/6 mouse liver to serum at 0.1 mg/kg, po qd for 4 weeks measured 6 hrs post last dose; type: ADME, organism-based; conditions: other tissue; procedure, shortened: as §5
[41] = Ratio of drug uptake in diet-induced obese C57Bl/6 mouse liver to serum at 25 mg/kg, po qd for 4 weeks measured 6 hrs post last dose; type: ADME, organism-based; procedure, shortened: as §5
[42] = test system: Mus musculus; assay: Reduction in total liver ceramide level in diet-induced obese C57BL6 mouse at 1 to 60 mg/kg administered daily through oral gavage for 28 days measured 6 hrs post last dose relative to lean control; type: functional, organism-based
Procedure, shortened: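 Liver total ceramide levels measured in DIO mice after 4 weeks of oral dosing.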

IC50 [1]: 63.9 nM
inhibition [2]: Dose-dependent effect
EC50 [3]: 4220 nM
fraction unbound [5]: 0.02
pKa [7]: 4.19
logP [8]: 4.66
concentration at 6 h [9]: 61200 ng/g
AUC(0-t) at 24 h [10]: 190 ng·h/mL
Cmax [11]: 756 ng/mL
half-life [12]: 5.17 h
Vd [13]: 8.33 L/kg
AUC(0-t) at 24 h [14]: 155 ng·h/mL
Cmax [15]: 16.3 ng/mL
half-life [16]: 7.65 h
Vdss [17]: 126 L/kg
bioavailability [18]: 33%
concentration at 6 h [28]: 141 ng/mL
concentration at 6 h [29]: 665 ng/mL
concentration at 6 h [30]: 855 ng/mL
concentration at 6 h [31]: 5 ng/mL
concentration at 6 h [32]: 1210 ng/mL
concentration at 6 h [33]: 83800 ng/g
concentration at 6 h [34]: 130000 ng/g
concentration at 6 h [35]: 26500 ng/g
concentration at 6 h [36]: 119000 ng/g
Kp at 6 h [37]: 434
Kp at 6 h [38]: 126
Kp at 6 h [39]: 152
Ratio [40]: 5292
Kp at 6 h [41]: 99
SMILES: CCCCCCC(=O)N1CCc2c(c(-c3ccc(C(C)(C)C(=O)O)cc3)nn2C)C1
Activity [4]: Toxic
Activity [6]: Dose-dependent effect
Activity [19]: Dose-dependent effect
ED50 ([19]; C57BL6, po): 8.8 mg/kg
Activity [20]: inactive
Activity [21]: Active
Activity [22]: Dose-dependent effect
Activity [23]: Active
Activity [24]: Toxic
Activity [25]: Active
Activity [26]: Active
Activity [27]: Non-Toxic
Activity [42]: Active
